From PMC3944078 (ACS chemical biology, 2013)
Where two headings read alike, the source gives them in different places.

Legend:
myoc-OLF [1] = target: T1, myoc-OLF (Homo sapiens, UniProt Q99972); experiment: Differential scanning fluorimetry; assay type: binding; details: DSF; hits at concentrations used for screening
T1 sequence (Q99972 244-503 limits assumed): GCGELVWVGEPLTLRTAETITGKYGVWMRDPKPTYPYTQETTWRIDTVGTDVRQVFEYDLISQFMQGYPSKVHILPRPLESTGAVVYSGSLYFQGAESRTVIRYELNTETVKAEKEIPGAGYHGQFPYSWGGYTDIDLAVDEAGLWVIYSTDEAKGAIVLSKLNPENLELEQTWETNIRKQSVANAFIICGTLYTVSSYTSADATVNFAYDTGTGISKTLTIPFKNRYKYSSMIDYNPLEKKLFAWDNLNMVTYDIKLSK

myoc-OLF [2] = target: T1, myoc-OLF; experiment: SPR binding to immobilized myoc-OLF; details: for Binding mode by SPR: sensorgram inspection
myoc-OLF [3] = target: T1, myoc-OLF; experiment: myoc-OLF amyloid fibrillization assay; assay type: biochemical; details: for Fibrils/deposits by AFM: after fibrillization assay; for myoc-OLF fibrillization (ThT fluorescence): ~3 d, 96-well format
[4] = Solubility behavior under SPR conditions; assay type: physicochemical
myoc-OLF [5] = target: T1, myoc-OLF; experiment: CARS with myoc-OLF, TMAO dose-dependent SO fluorescence, 96-well; assay type: binding; details: 1 µM myoc-OLF, 0.6 M GdnHCl
Outline: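 myoc-OLF was expressed as a Factor Xa-cleavable MBP fusion and purified. TMAO was titrated at 0−1 M, and protein was added last, just before fluorescence readings. The signal window was the SO fluorescence difference with versus without 1 M TMAO.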

MBP [6] = target: T2, MBP (Escherichia coli, UniProt P0AEX9); experiment: DSF thermal stability of MBP with ligands; assay type: binding, E. coli; details: 1 µM MBP, 1mM ligand
Solubility in cell media = assay type: physicochemical; details: addition to cell media
[7] = system: HEK-cell line stably expressing I477N-mutant myocilin; experiment: Cellular toxicity profile; assay type: cell-based; details: up to 200 µM
[8] = system: HEK-cell line stably expressing I477N-mutant myocilin; experiment: Mutant myocilin cellular secretion assay; assay type: cell-based; details: 20, 100, 200 µM compound, 24 h, immunoblotting of media
E. coli MBP = details: MBP ligand; cited from earlier work
MBP [9] = target: T2, MBP; experiment: CARS with MBP, SO fluorescence, 96-well; assay type: binding, E. coli; details: for Change in SO fluorescence in the presence of MBP: negative controls, 0–1 mM
[10] = standard SPR conditions, compounds dissolved in 5% DMSO
[11] = standard SPR conditions, 5% DMSO

## O=C(O)C1=CC(=C(c2ccc(O)c(C(=O)O)c2)c2ccc(O)c(C(=O)O)c2)C=CC1=O [Aurintricarboxilic acid, Aurintricarboxylic acid]
myoc-OLF [1]
  ΔTm: 0.3 ± 0.2 °C
myoc-OLF [2]
  Kd: 17.1 ± 9.6 µM
myoc-OLF [3]
  Fibrils/deposits by AFM: high levels of deposits similar to vehicle control
  myoc-OLF fibrillization (ThT fluorescence): increase in ThT fluorescence

## O=c1c(O)c(-c2cc(O)c(O)c(O)c2)oc2cc(O)cc(O)c12 [Myricetin]
myoc-OLF [1]
  ΔTm: 1.7 ± 0.0 °C
myoc-OLF [2]
  Binding mode by SPR: bind non-specifically
myoc-OLF [2]; [10]
  Kd from SPR: linear dose-response

## CC(C)(C)c1cc(/C=C(\C#N)C(N)=S)cc(C(C)(C)C)c1O [Tyrphostin AG 879]
myoc-OLF [1]
  ΔTm: −0.8 ± 0.0 °C
[4]
  Solubility behavior: poor solubility behavior
myoc-OLF [2]; read-out: Kd from SPR, with surfactant P-20 in buffer solution
  Kd: 38.6 ± 12.7 µM
myoc-OLF [2]; surfactant P-20 present in SPR buffer
  Binding stoichiometry from SPR: stoichiometric binding

## C[N+](C)(C)[O-] [TMAO, trimethylamine-N-oxide]
myoc-OLF [5]
  Concentration by which the decrease in SO fluorescence levels off: ≤ 1 M

## O=C(Nc1ccc([N+](=O)[O-])cc1Cl)c1cc(Cl)ccc1O [Niclosamide]
myoc-OLF [1]
  ΔTm: 0.0 ± 0.2 °C
[4]; [11]
  Solubility behavior: poor solubility behavior
myoc-OLF [2]
  Binding mode by SPR: failed to elicit an interpretable response
myoc-OLF [2]; [10]
  Kd from SPR: no detectable binding ^d

## OC[C@H]1O[C@H](O[C@H]2[C@H](O)[C@@H](O)[C@@H](O[C@H]3[C@H](O)[C@@H](O)[C@@H](O[C@H]4[C@H](O)[C@@H](O)C(O)O[C@@H]4CO)O[C@@H]3CO)O[C@@H]2CO)[C@H](O)[C@@H](O)[C@@H]1O (stereo partly drawn) [maltotetraose]
MBP [6]
  Change in melting temperature (ITm): 10 K

## O=C1Nc2ccc(I)cc2C1=Cc1cc(Br)c(O)c(Br)c1 [GW5074, 3-(3,5-dibromo-4-hydroxybenzylidine-5-iodo-1,3-dihydro-indol-2-one)]
myoc-OLF [1]
  ΔTm: 0.2 ± 0.0 °C
[4]; [11]
  Solubility behavior: poor solubility behavior
myoc-OLF [2]; read-out: Kd from SPR, standard SPR conditions, compounds dissolved in 5% DMSO
  Kd: 33.5 ± 20.9 µM
myoc-OLF [3]
  Fibrils/deposits by AFM: no fibrils apparent
  myoc-OLF fibrillization (ThT fluorescence): decreased myoc-OLF fibrillization in a dose-dependent manner
Solubility in cell media
  Solubility in cell media: precipitated upon addition to the cell media

## O=c1cc(-c2ccccc2)oc2c(O)c(O)ccc12 [A1, 7,8-dihydroxyflavone]
[7]
  Cellular toxicity profile: adequate
myoc-OLF [3]
  myoc-OLF fibrillization (ThT fluorescence): dose-dependent decrease in myoc-OLF fibrilization
[8]
  Secretion of I477N-mutant myocilin: increased I477N-mutant myocilin secretion in a dose-dependent manner
Solubility in cell media
  Solubility in cell media: adequate solubility

## OC[C@@H](O)[C@@H](O[C@H]1O[C@H](CO)[C@@H](O)[C@H](O)[C@H]1O)[C@H](O)[C@@H](O)CO [maltitol]
E. coli MBP
  Kd: 50 µM
MBP [9]; 2 µM MBP, 0.6 M GdnHCl
  Concentration by which a decrease in SO fluorescence was seen: ~ 10 µM
MBP [6]
  Change in melting temperature (ITm): 0.9 K

## O=C1Nc2ccccc2C1=Cc1cc(Br)c(O)c(Br)c1 [G5]
[7]
  Cellular toxicity profile: adequate
myoc-OLF [3]
  myoc-OLF fibrillization (ThT fluorescence): potent fibril inhibition
[8]
  Secretion of I477N-mutant myocilin: increased I477N-mutant myocilin secretion in a dose-dependent manner
Solubility in cell media
  Solubility in cell media: adequate solubility

## O=C(CCc1ccc(O)cc1)c1c(O)cc(O)cc1O [Phloretin]
myoc-OLF [1]
  ΔTm: 1.2 ± 0.0 °C
myoc-OLF [2]
  Binding mode by SPR: bind non-specifically
myoc-OLF [2]; [10]
  Kd from SPR: linear dose-response

## Oc1cc(O)cc(/C=C/c2ccc(O)c(O)c2)c1 [Piceatannol]
myoc-OLF [1]
  ΔTm: −0.4 ± 0.1 °C
myoc-OLF [2]
  Binding mode by SPR: non-stoichiometric binders
myoc-OLF [2]; [10]
  Kd from SPR: sigmoidal dose-response

## NC(=O)CI [iodoacetamide]
MBP [9]
  Change in SO fluorescence in the presence of MBP: Neither

## O=c1cc(-c2ccc(O)cc2)oc2cc(O)cc(O)c12 [Apigenin, 4’,5,7-trihydroxyflavone]
myoc-OLF [1]
  ΔTm: −0.3 ± 0.2 °C
myoc-OLF [3]
  Fibrils/deposits by AFM: no fibrils apparent
  myoc-OLF fibrillization (ThT fluorescence): decreased myoc-OLF fibrillization in a dose-dependent manner
Solubility in cell media
  Solubility in cell media: precipitated upon addition to the cell media

## O=C(/C=C/c1ccc(O)cc1)c1ccc(O)cc1O [Isoliquiritigenin]
myoc-OLF [2]
  Binding mode by SPR: bind non-specifically
myoc-OLF [2]; [10]
  Kd from SPR: linear dose-response

## CC(=O)c1c(O)c(C)c(O)c(Cc2c(O)c3c(c(C(=O)/C=C/c4ccccc4)c2O)OC(C)(C)C=C3)c1O [Rottlerin]
myoc-OLF [2]
  Kd: 30.1 ± 0.6 µM
  Binding mode by SPR: promiscuous binder

## O=c1c(O)c(-c2ccc(O)cc2O)oc2cc(O)cc(O)c12 [Morin]
myoc-OLF [1]
  ΔTm: −0.4 ± 0.4 °C
[4]; [11]
  Solubility behavior: poor solubility behavior
myoc-OLF [2]
  Binding mode by SPR: non-stoichiometric binders
myoc-OLF [2]; with surfactant P-20 in buffer solution
  Kd from SPR: weak sigmoidal response ^c, ^d

## O=S(=O)(F)Cc1ccccc1 [PMSF]
MBP [9]
  Change in SO fluorescence in the presence of MBP: Neither

## OC[C@H]1O[C@H](O[C@H]2[C@H](O)[C@@H](O)C(O)O[C@@H]2CO)[C@H](O)[C@@H](O)[C@@H]1O (mixture of isomers) [Maltose, maltose]
E. coli MBP
  Kd: 1 µM
MBP [9]; at low micromolar concentrations, 2 µM MBP, 0.6 M GdnHCl
  Decrease in SO fluorescence intensity: 50%
MBP [6]
  Change in melting temperature (ITm): 10 K
